Source: PubChem BioAssay (Sanford-Burnham Center for Chemical Genomics)
A selection: hits, their analogues and other compounds. The true share with any hit is near 0.72%.
mIAP block – blocks mouse intestinal alkaline phosphatase | 330,000 compounds, 0.2% hits | purified mouse IAP, CDP-Star luminescence, 30 min | inhibition, % at 10 µM;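 active means inhibition of at least 40% at 10 µM in the primary screen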;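 further: plate controls were DMSO with enzyme for no effect and no enzyme wells for full effect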
bIAP activator – increases bovine intestinal alkaline phosphatase activity; activation factor at 20 µM; 200,000 compounds, 0.17% hits; purified bovine IAP, CDP-star luminescence, 30 min; hits give high values; fold of DMSO-control signal, blank-subtracted;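 active means activation factor of 2 or more at 20 µM, a signal rise over negative controls twice the positive control's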
hIAP act – increases human intestinal alkaline phosphatase activity. P09923. purified human IAP, CDP-Star luminescence, 30 min; hits give high values; 1 = vehicle-only enzyme, 0 = enzyme-free background. activation factor at 10 µM. 330,000 compounds, 0.16% hits. AID 2524;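 active means activation factor of the enzyme at least 2-fold when tested at 20 µM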
Target sequence (P09923 whole entry, looked up): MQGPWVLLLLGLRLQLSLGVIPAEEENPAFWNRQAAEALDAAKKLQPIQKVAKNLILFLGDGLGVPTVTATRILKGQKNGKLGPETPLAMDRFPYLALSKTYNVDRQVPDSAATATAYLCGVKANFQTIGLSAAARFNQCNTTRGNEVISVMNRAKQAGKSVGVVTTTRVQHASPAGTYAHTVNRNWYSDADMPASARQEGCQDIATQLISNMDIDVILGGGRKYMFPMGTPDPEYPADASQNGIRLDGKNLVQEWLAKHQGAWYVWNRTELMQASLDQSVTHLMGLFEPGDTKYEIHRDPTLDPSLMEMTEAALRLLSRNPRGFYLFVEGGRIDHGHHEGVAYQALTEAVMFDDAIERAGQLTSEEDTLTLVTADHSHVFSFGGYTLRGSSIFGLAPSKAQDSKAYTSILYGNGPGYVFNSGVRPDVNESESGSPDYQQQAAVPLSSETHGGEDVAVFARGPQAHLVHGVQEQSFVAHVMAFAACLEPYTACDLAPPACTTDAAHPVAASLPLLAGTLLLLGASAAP
mIAP act – mouse IAP activation; 330,000 compounds, 0.24% hits; activation factor at 10 µM; muIAP, CDP-Star luminescence, 30 min; hits give high values; 1 = vehicle-only enzyme signal, 0 = enzyme-free wells;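 active means activation factor of at least 2 at 20 µM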
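Assay system: mouse IAP enzyme / Compound: DMSO-dissolved test compounds / Timing: 30 min, room temperature / Measured by: luminescence from enzymatic CDP-Star hydrolysis / Control set: DMSO-only wells, enzyme-free buffer wells as negative control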
bIAP inh – intestinal alkaline phosphatase (bovine) inhibition; inhibition, % at 20 µM; 190,000 tested, under 10 active; purified bovine IAP, CDP-star luminescence, 30 min;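 active means over 50% inhibition of intestinal alkaline phosphatase at 20 µM in the single-dose screen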
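Incubation: 30 min reaction at room temperature / Material: purified bovine intestinal alkaline phosphatase (IAP) enzyme / Input: enzyme at 1/65,000,000 dilution / Dosing: 20 µM single dose / Signal: CDP-star luminescence signal / Reagent: CDP-star chemiluminescent phosphatase substrate, 30 µM final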
hIAP inh – blocks human intestinal alkaline phosphatase; purified IAP, CDP-Star luminescence, 30 min; AID 2544; inhibition, % at 10 µM; 330,000 compounds, 0.12% hits; P09923;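 active means inhibition reaching a set limit with compound at 10 µM in the primary screen, cut at about 35% in these data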;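 further: plate controls were DMSO wells with enzyme for no effect and no-enzyme buffer wells for full effect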
mIAP inh confirm – mouse IAP inhibition confirmation; shares compounds with mIAP block; purified mouse IAP, CDP-Star luminescence, 30 min; inhibition, % at 10 µM; 11,000 compounds, 4.7% hits; AID 434971;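 active means inhibition of at least 40% at 10 µM in either of the two replicates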;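 further: plate controls were DMSO wells with enzyme for no effect and buffer wells lacking enzyme for full effect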
* = called active by the depositor.

How did COc1cc(/C=C/C(=O)OCC(=O)c2ccc3c(c2)NC(=O)CO3)ccc1OC(F)F do in these assays?
mIAP block: -3.0; hIAP act: 1.04; mIAP act: 1.03; hIAP inh: -3.7

Results for COc1cccc(-c2cc(C(=O)Nc3ccc(N(C)C(C)=O)cc3)c3cc(Br)ccc3n2)c1 ?
mIAP block: 14.6; hIAP act: 1.08; mIAP act: 0.854; hIAP inh: -7.6

How did CC(C)(C)NC(=O)c1ccc2c(c1)C1C3CCC(C3)C1C(c1ccccc1)N2 (stereo not given) do in these assays?
mIAP block: -9.1; bIAP activator: 1; hIAP act: 0.897; mIAP act: 1.09; bIAP inh: 4.1; hIAP inh: 10.3

Results for C#CCOCCOCCOCCNc1nc(N2CCN(C(=O)CCCCCCCCCCNC(=O)[C@H]([C@@H](C)CC)n3cc(CCCCN=C(N)N)nn3)CC2)nc(N2CCN(C(=O)CCCCCCCCCCNC(=O)[C@H](CCCCN)n3cc(C)nn3)CC2)n1 ?
mIAP block: -178.4; hIAP act: 1.08; mIAP act: 2.78*; hIAP inh: -8.1; mIAP inh confirm: inactive

Results for COCc1cc(=O)n2[nH]c(-c3ccsc3-n3c(C)ccc3C)cc2n1 ?
mIAP block: 56.1*; bIAP activator: 1; hIAP act: 0.905; mIAP act: 0.439; bIAP inh: 4.5; hIAP inh: 9.5; mIAP inh confirm: 58.2*

What do the screens show for `CC1CCN(S(=O)(=O)c2nnc(NC(=O)c3ccccc3Br)s2)CC1`?
mIAP block: -4.0; hIAP act: 0.947; mIAP act: 1.04; hIAP inh: 5.3

Results for Brc1ccc(C2Nc3cccc4cccc(c34)N2)o1 ?
mIAP block: 43.6*; bIAP activator: 0.8; hIAP act: 0.871; mIAP act: 0.564; bIAP inh: 19.8; hIAP inh: 12.9; mIAP inh confirm: 52.8*

How did Cc1ccc(Cl)cc1-n1c(SCC(=O)NCCC2=CCCCC2)nc2n[nH]c(C)c2c1=N do in these assays?
mIAP block: 2.4; hIAP act: 1.66; mIAP act: 0.976; hIAP inh: -65.8

What do the screens show for `Cc1cc(/C=C2\SC(=S)NC2=O)c(C)n1-c1ccc(O)cc1`?
mIAP block: 72.7*; hIAP act: 0.882; mIAP act: 0.273; hIAP inh: 11.8; mIAP inh confirm: 70.8*

How did Cc1ccc(S(=O)(=O)/N=C2/NC(=O)/C(=C\c3ccco3)S2)cc1 do in these assays?
mIAP block: 40.2*; bIAP activator: 1; hIAP act: 0.919; mIAP act: 0.598; bIAP inh: 2.5; hIAP inh: 8.1; mIAP inh confirm: 43.1*

Results for N#CC1=C(N)SC(N)=C(C#N)C1c1ccoc1 ?
mIAP block: 76.6*; bIAP activator: 1.1; hIAP act: 0.921; mIAP act: 0.234; bIAP inh: -10.2; hIAP inh: 7.9; mIAP inh confirm: 76.3*

What do the screens show for `Cc1ccc(C2=NC(=O)/C(=C/c3cc(O)c(O)c(Br)c3)S2)cc1`?
mIAP block: 52.6*; bIAP activator: 0.7; hIAP act: 0.86; mIAP act: 0.474; bIAP inh: 29.0; hIAP inh: 14.0; mIAP inh confirm: 59.9*

Results for Nc1cc2nc3ccccc3oc-2cc1=O ?
mIAP block: 50.5*; hIAP act: 0.97; mIAP act: 0.495; hIAP inh: 3.0; mIAP inh confirm: 41.5*
